We go through seven molecules from ChEMBL document CHEMBL1149907, “Phenolic glycosides from the filamentous fungus Acremonium sp. BCC 14080” (J Nat Prod, 2008).

In one assay the test system is Human alphaherpesvirus 1. Put plainly: Antiviral activity against HSV1 by colorimetric method. Format: functional, organism-based. Summed up: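 HSV-1 inhibition read by a colorimetric method, with acyclovir as the reference compound. IC50 reported as mean ± SD, n = 3.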
For the next assay, the system named is NCI-H187. Briefly: Cytotoxicity against human NCI-H187 cells by colorimetric method. Format: functional, cell-based. Summed up:
(§1)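 Colorimetric cytotoxicity read-out, with ellipticine as the reference compound. Cell types: KB (oral human epidermal carcinoma), BC (human breast cancer), NCI-H187 (human small-cell lung cancer) and Vero (African green monkey kidney fibroblast). IC50 reported as mean ± SD, n = 3.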

The test system of a further assay is KB. Put plainly: Cytotoxicity against human KB cells by colorimetric method. It counts as functional, cell-based. Summed up: as §1
A short description of assay [1]: Cytotoxicity against human BC cells by colorimetric method. It counts as functional, cell-based. Summed up:
as §1

Another assay has as its system Vero. Briefly: Cytotoxicity against African green monkey Vero cells by colorimetric method. Particulars: Chlorocebus sabaeus. It counts as cell-based. The procedure, abridged: as §1
The test system of another assay is Plasmodium falciparum. Briefly: Antimalarial activity against Plasmodium falciparum K1 by microculture radioisotope assay. It counts as functional, organism-based. The procedure, abridged:
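Radioisotope microculture assay of P. falciparum K1 growth, with dihydroartemisinin as the reference antimalarial. IC50 reported as mean ± SD, n = 3.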

Regarding `CCCCCCCc1cc(O)cc(O[C@@H]2O[C@H](CO)[C@@H](OC)[C@H](O)[C@H]2O)c1`, the half-maximal inhibitory concentration (IC50) is over 100 µM in the assay with Human alphaherpesvirus 1; over 50 µM in the assay with NCI-H187; over 50 µM in the assay on KB; over 50 µM in assay [1]; over 100 µM in the assay on Vero; over 25 µM with Plasmodium falciparum.

As to `CCCCCCCc1cc(O)cc(OC(=O)c2c(CCCCCCC)cc(O)cc2O[C@@H]2O[C@H](CO[C@@H]3O[C@H](CO)[C@H](O)[C@H](O)[C@H]3O)[C@H](O)[C@H](O)[C@H]2O)c1`, the IC50 is over 50 µM in the assay on Human alphaherpesvirus 1; over 25 µM in the assay with NCI-H187; over 25 µM in the assay on KB; 20.2 µM in assay [1]; 32.1 µM in the assay on Vero; over 10 µM in the assay with Plasmodium falciparum.

With `C[C@H]1[C@@H](O)O[C@@H]2O[C@@]3(C)CC[C@H]4[C@H](C)CC[C@@H]1[C@@]24OO3` [ARTENIMOL], half-maximal inhibition in the assay with Plasmodium falciparum (IC50) required 0.0039 µM.

Consider `CCCCCCCc1cc(O)cc(OC(=O)c2c(O)cc(O)cc2CCCCCCC)c1`, for which the IC50 with Human alphaherpesvirus 1 is over 100 µM; in the assay on NCI-H187, 13.6 µM; with KB, 13 µM; in assay [1], 8.8 µM; in the assay on Vero, 34.3 µM; with Plasmodium falciparum it was 9.9 µM.

`Nc1nc2c(ncn2COCCO)c(=O)[nH]1` [ACYCLOVIR] gave an IC50 with Human alphaherpesvirus 1 of 10.2 µM.

Regarding `Cc1c2ccncc2c(C)c2c1[nH]c1ccccc12` [ELLIPTECINE], the IC50 was 1.71 µM with NCI-H187, 1.99 µM with KB, 0.49 µM in assay [1] and 10.2 µM with Vero.

Take `CCCCCCCc1cc(O)cc(OC(=O)c2c(CCCCCCC)cc(O)cc2O[C@@H]2O[C@H](CO)[C@H](O)[C@H](O)[C@H]2O)c1`: the IC50 in the assay on Human alphaherpesvirus 1 was 7.2 µM; in the assay on NCI-H187, 13.9 µM; in the assay on KB, over 25 µM; in assay [1], 4.4 µM; in the assay with Vero it was 43.2 µM; in the assay with Plasmodium falciparum, over 10 µM.
